Tested on: MS2 coat protein
Assay: apparent Kd, MS2 coat protein; higher = weaker binding; RNA-MaP array; FMN 200 µM where present
How it was run: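 The apparent Kd is reported as the median of filtered per-cluster binding-curve fits. To get these curves, designs transcribed by stalled E. coli RNA polymerase on Illumina sequencing-chip clusters were titrated with SNAP-549-labelled MS2 coat protein from 0.7 or 1.5 nM, doubling to 3 µM. Titrations were run without and then with constant ligand in 100 mM Tris-HCl pH 7.5, 80 mM KCl, 4 mM MgCl2, BSA, DTT, yeast tRNA and Tween-20, and green signal was normalised to red-channel RNA signal and control-cluster median Fmax.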

[1] = designed as: OFF switch for flavin mononucleotide, no ligand
[2] = ligand present: flavin mononucleotide, designed as: OFF switch for flavin mononucleotide
[3] = designed as: ON switch for flavin mononucleotide, no ligand
[4] = ligand present: flavin mononucleotide, designed as: ON switch for flavin mononucleotide

GCUGACGAUGUAGGAUAUCUCGACGAUAAGUCGAGAGAAGGACAUGAGGAUCACCCAUGUAAACUCACGUCAGCGAGGAAACUC
apparent Kd [1]: 16.1 nM | apparent Kd [2]: 17.2 nM

GCUGCAAAUGAGAAGGCGAUCAUGAAACAUGAUCGAGGAUAUCAUGUUUACAUGAGGAUCACCCAUGUAUGGGUAUAUUGCAGC
apparent Kd [3]: 707 nM | apparent Kd [4]: 14.3 nM

GCUGCAUAGGCAGGAUAUGCAAUAAUUCGGAUAAAAUAUAACGAAUUAACAUGAGGAUCACCCAUGUAGAAGGGCCUGUGCAGU
apparent Kd [1]: 5.95 nM | apparent Kd [2]: 5.72 nM

GCUGCAUGCAGAGGAUAUGACACAUGAGGAUCACCCAUGUAAUAAAUGAGAAUUUCGAAUGUAACUCAGAAGGCUGCAUGCAGC
apparent Kd [1]: 54.2 nM | apparent Kd [2]: 186 nM

GCUGGAAAAGGAUAUACAUAACGUGCGUCAGCACGAGGCCUACAUGAGGAUCACCCAUGUAGAAGGUUUCCAGC
apparent Kd [1]: 17.1 nM | apparent Kd [2]: 25.9 nM

GCUGGACGAGGAUAUACAUUCGUGCUUCGGCACGUAAGAUCACAUGAGGAUCACCCAUGUAGAAGGUGUCCAGC
apparent Kd [1]: 42.1 nM | apparent Kd [2]: 200 nM

GCUGGGUCAGGAUAUACGAGAUCGAAAGAUCGAAGAUCCGUACAUGAGGAUCACCCAUGUAGAAGGGACUGGGC
apparent Kd [1]: 21.4 nM | apparent Kd [2]: 44.7 nM

GCUGUCGCAUGAGGAUAUGGUCAGGUUUCCUGACCAGAAGGCAUGUCAAUAGACAUGAGGAUCACCCAUGUAGUAAAGACAGCA
apparent Kd [3]: 447 nM | apparent Kd [4]: 36.4 nM

GCUGUGGCAUGAGGAUAUGGUCUGCUUUGCAGACCAGAAGGCAUGUCAAUAGACAUGAGGAUCACCCAUGUAGUUAACACAGCA
apparent Kd [3]: 510 nM | apparent Kd [4]: 38.6 nM

GGAAAGGACAGAGGAUAUACGUGCUAGAGAUACUAGCAAAAUUUCCUCACAUGAGGAUCACCCAUGUAGAAGGCUGUCCUAUCG
apparent Kd [1]: 16.2 nM | apparent Kd [2]: 394 nM

GGAAAUCAUGUAGGAUAUGCAUGGCGAAGCUACGCAGAAGGACAUGAGGAUCACCCAUGUUAUAGCGUCCGAGAAAGGAUGCGA
apparent Kd [1]: 55.6 nM | apparent Kd [2]: 114 nM

GGAAAUUAGCAAGGAUAUCGGCUCACUAUAACUUUAUGCCCUAGGACAUGAGGAUCACCCAUGUACGAGAAGGUGCUAACUACA
apparent Kd [1]: 28.9 nM | apparent Kd [2]: 30.7 nM

GGAAGACAAAGUCUUCCAUUACGAACAUGAGGAUCACCCAUGUAGGAUAUGCUACUCAAAGAGUAGCAGAAGGACAUGUGUCUU
apparent Kd [1]: 27.4 nM | apparent Kd [2]: 120 nM

GGAAGACAAAGUCUUCCUAUUCGAACAUGAGGAUCACCCAUGUAGGAUAUGCUACUCAAAGAGUAGCAGAAGGACAUGUGCUUU
apparent Kd [1]: 34.8 nM | apparent Kd [2]: 160 nM

GGAAGGUGAGGAUAUACAAUGACGGAAACGUCAGGUGAGAGACAUGAGGAUCACCCAUGUAGAAGGCACGGAGA
apparent Kd [1]: 73.7 nM | apparent Kd [2]: 730 nM

GGAAUACAUGAGGAUCACCCAUGUAAGGAUAUGCUGAUUAAUUAAUUAUAAUUAUGCAGCAGAAGGUACAAAGG
apparent Kd [1]: 85.9 nM | apparent Kd [2]: 104 nM

GGACAUCCCACAGGAUAUGCUGGACUUUGUCCAGCAGAAGGGUGAAAUACAUGAGGAUCACCCAUGUGGAUGUCCAUAUUUAAU
apparent Kd [3]: 747 nM | apparent Kd [4]: 253 nM

GGACAUGUCGUUUACAUGAGGAUCACCCAUGUCGAUGGACAUGAGGAUAUCGAUACAAAUUGUAUCGAGAAGGCAUGCAUGUCC
apparent Kd [3]: 40.8 nM | apparent Kd [4]: 18.5 nM

GGACGACACAUCUACAUGAGGAUCACCCAUGUCAAAAGACAUGAGGAUAUGCUACCUAAUUGGUAGCAGAAGGCAUGGUCGUCC
apparent Kd [3]: 1370 nM | apparent Kd [4]: 67.2 nM

GGACGUCACAUUAACAUGAGGAUCACCCAUGUAAAAUAACAUGAGGAUAUGGAUCCUAAUUGGAUCCAGAAGGCAUGGACGUCC
apparent Kd [3]: 7.66 nM | apparent Kd [4]: 5.58 nM

GGAGAUACAUGAGGAUCACCCAUGUAGGAUAUAUAGUAUAUAUAUAGCGAAAGCUAUAUAUAUAUAUAGAAGGGCGUACACACC
apparent Kd [1]: 7.67 nM | apparent Kd [2]: 8.02 nM

GGAGCACACAUUAACAUGAGGAUCACCCAUGUCAAAAGACAUGAGGAUAUGGAUCCGAAAAGGAUCCAGAAGGCAUCGUGCUCC
apparent Kd [3]: 413 nM | apparent Kd [4]: 24.7 nM

GGAGCAGGGUCAGGAUAUGUAGGUAGACGGCAAAUAGAAGGGACAUGAGGAUCACCCAUGUAACAUUAAAAUGAAGCAAGGGAG
apparent Kd [1]: 66.4 nM | apparent Kd [2]: 71.5 nM

GGAGCAUAUGUCAGGAUAUCGUGGUCGAUAGAUCACGAGAAGGGACAUGAGGAUCACCCAUGUCAGUCCGCUCC
apparent Kd [1]: 14.3 nM | apparent Kd [2]: 20.7 nM

GGAGCCGGCACCGAGGAUAUUCAUAUUAAAACAUGAGGAUCACCCAUGUACCGCAGAAGCGGUUGGGAGAAGGCGGAUCGGCUCG
apparent Kd [3]: 691 nM | apparent Kd [4]: 42.1 nM

GGAGCCGGCACCGAGGAUAUUCAUAUUAAAACAUGAGGAUCACCCAUGUAGAGCGAAAGCUCUUGGGAGAAGGCGGAUCGGCUCG
apparent Kd [3]: 730 nM | apparent Kd [4]: 46.5 nM

GGAGCCGGCCUAGGAUAUUUCAUAUUUAAACAUGAGGAUCACCCAUGUAGGCCAGAAGGCCUUGGGAAGAAGGAGGUCGGCUCC
apparent Kd [3]: 88.1 nM | apparent Kd [4]: 17.5 nM
